For data set [1], the system named is HUVEC. The data set is described as follows: Cytotoxicity against HUVEC cell at 250 ug/ml after 6 days. Format: cell-based. The settings on record: human, 144 h. The method in brief: (§1)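 HUVEC (passage 2–4) seeded at 4×10^3 cells/well in medium 199 with 20% human adult serum; after 8 h washed twice, then exposed to medium 199 with 5% human adult serum ± sample. Samples were 0.5% stocks in 33% PEG 400, diluted into the medium. Growth was scored microscopically every other day for 6 days against 5% serum (negative) and 30% serum (positive) controls.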

Data set [2] deals with HUVEC. The data set is described as follows: Induction of HUVEC cell proliferation at 50 ug/ml after 6 days. The settings on record: Homo sapiens. Format: functional, cell-based. In a few lines: as §1
Data set [3] deals with HUVEC. The data set is described as follows: Cytotoxicity against HUVEC cell at 5 ug/ml after 6 days. Format: cell-based. The note with it: human, 144 h. The method in brief:
(§2)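 HUVEC (passages 2–4) seeded at 4×10^3 cells/well in medium 199 with 20% human adult serum, washed after 8 h, then given medium 199 with 5% human adult serum ± sample (from 0.5% stocks in PEG 400 33%). Growth was scored microscopically every other day for 6 days against 5% serum (negative) and 30% serum (positive) controls, with toxicity graded.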

Data set [4] deals with HUVEC. Description: Cytotoxicity against HUVEC cell at 2.5 ug/ml after 6 days. Format: cell-based. The settings on record: human, 144 h. In a few lines:
as §2

Data set [5] relates to HUVEC. Description: Cytotoxicity against HUVEC cell at 25 ug/ml after 6 days. The settings on record: human, 144 h. Format: cell-based. The method in brief: as §2
Data set [6] has as its system HUVEC. Description: Induction of HUVEC cell proliferation at 0.25 ug/ml after 6 days. Format: functional, cell-based. The note with it: Homo sapiens. In a few lines: as §1
For data set [7], the system named is HUVEC. The data set is described as follows: Effect on HUVEC cells proliferation assessed as [3H]thymidine incorporation at 0.4883 ug/ml after 90 hrs by liquid scintillation counting relative to negative control. Format: functional, Homo sapiens. In a few lines:
(§3)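 HUVEC seeded at 10×10^3 cells/well in medium 199 with 20% human adult serum. After 6 h, washed, then given twofold sample dilutions in medium 199 with 2% human adult serum, 37°, 5% CO2, 90 h. Then 1 μCi [3H]thymidine/well for 6 h. TCA-fixed, DNA solubilized in SDS/NaOH at 60° for 2 h, scintillation counted. cpm/cell expressed as % of untreated control.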

For data set [8], the system named is HUVEC. Description: Effect on HUVEC cells proliferation assessed as [3H]thymidine incorporation at 1.9531 ug/ml after 90 hrs by liquid scintillation counting relative to negative control. The class given is functional, Homo sapiens. The method in brief: as §3
Data set [9] relates to HUVEC. The data set is described as follows: Effect on HUVEC cells proliferation assessed as inhibition of [3H]thymidine incorporation at 0.4883 ug/ml after 90 hrs by liquid scintillation counting. The class given is functional. The settings on record: Homo sapiens. The method in brief: (§4)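 HUVEC seeded at 10×10^3 cells/well, washed after 6 h, then exposed 90 h to twofold dilutions in medium 199 with 2% human adult serum. Pulsed 6 h with 1 μCi [3H]thymidine, TCA-fixed, lysed in 0.1% SDS/0.2 N NaOH, scintillation counted. Incorporation per cell (cpm/cells counted) relative to untreated control gave % inhibition.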

The test system of data set [10] is HUVEC. Description: Effect on HUVEC cells proliferation assessed as inhibition of [3H]thymidine incorporation at 62.5 ug/ml after 90 hrs by liquid scintillation counting. The settings on record: Homo sapiens. The class given is functional. The method in brief: as §4
Data set [11] deals with HUVEC. Description: Effect on HUVEC cells proliferation assessed as [3H]thymidine incorporation at 125 ug/ml after 90 hrs by liquid scintillation counting relative to negative control. Format: functional, Homo sapiens. In a few lines: as §3
For data set [12], the system named is HUVEC. Description: Effect on HUVEC cells proliferation assessed as [3H]thymidine incorporation at 15.625 ug/ml after 90 hrs by liquid scintillation counting relative to negative control. The class given is functional, Homo sapiens. In a few lines: as §3
Data set [13] has as its system HUVEC. The data set is described as follows: Effect on HUVEC cells proliferation assessed as viable cells at 250 ug/ml after 90 hrs relative to negative control. Format: functional. The note with it: Homo sapiens, read-out: Activity. The method in brief:
(§5)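 HUVEC seeded at 10×10^3 cells/well in 20% serum medium. After 6 h, washed and exposed to twofold sample dilutions (250 down to 0.49 μg/ml) in medium 199 with 2% human adult serum for 90 h plus a 6 h thymidine pulse. Cells counted under an inverted microscope after TCA fixation, as % of untreated control.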

Data set [14] concerns HUVEC. Description: Effect on HUVEC cells proliferation assessed as inhibition of [3H]thymidine incorporation at 3.9062 ug/ml after 90 hrs by liquid scintillation counting. The class given is functional. The note with it: Homo sapiens. In a few lines:
as §4

Data set [15] concerns HUVEC. The data set is described as follows: Effect on HUVEC cells proliferation assessed as viable cells at 0.9766 ug/ml after 90 hrs relative to negative control. Format: functional. The note with it: Homo sapiens, read-out: Activity. The method in brief: as §5
Data set [16] has as its system HUVEC. The data set is described as follows: Effect on HUVEC cells proliferation assessed as [3H]thymidine incorporation at 0.9766 ug/ml after 90 hrs by liquid scintillation counting relative to negative control. The class given is functional, Homo sapiens. The method in brief:
as §3

In data set [17] the test system is HUVEC. Description: Effect on HUVEC cells proliferation assessed as viable cells at 62.5 ug/ml after 90 hrs relative to negative control. The class given is functional. The settings on record: Homo sapiens, read-out: Activity. The method in brief:
as §5

The test system of data set [18] is HUVEC. Description: Effect on HUVEC cells proliferation assessed as viable cells at 0.4883 ug/ml after 90 hrs relative to negative control. The class given is functional. The settings on record: Homo sapiens, read-out: Activity. In a few lines:
as §5

In data set [19] the test system is HUVEC. Description: Effect on HUVEC cells proliferation assessed as viable cells at 31.25 ug/ml after 90 hrs relative to negative control. The class given is functional. The note with it: Homo sapiens, read-out: Activity. In a few lines: as §5
Data set [20] relates to HUVEC. Description: Effect on HUVEC cells proliferation assessed as [3H]thymidine incorporation at 3.9062 ug/ml after 90 hrs by liquid scintillation counting relative to negative control. The class given is functional, Homo sapiens. The method in brief: as §3
Data set [21] deals with HUVEC. The data set is described as follows: Effect on HUVEC cells proliferation assessed as viable cells at 15.625 ug/ml after 90 hrs relative to negative control. Format: functional. The settings on record: Homo sapiens, read-out: Activity. In a few lines: as §5
In data set [22] the test system is HUVEC. Description: Effect on HUVEC cells proliferation assessed as [3H]thymidine incorporation at 31.25 ug/ml after 90 hrs by liquid scintillation counting relative to negative control. The class given is functional, Homo sapiens. In a few lines: as §3
Data set [23] has as its system HUVEC. The data set is described as follows: Effect on HUVEC cells proliferation assessed as inhibition of [3H]thymidine incorporation at 15.625 ug/ml after 90 hrs by liquid scintillation counting. Format: functional. The settings on record: Homo sapiens. In a few lines: as §4
In data set [24] the test system is HUVEC. The data set is described as follows: Effect on HUVEC cells proliferation assessed as viable cells at 125 ug/ml after 90 hrs relative to negative control. The note with it: Homo sapiens, read-out: Activity. Format: functional. The method in brief: as §5
The test system of data set [25] is HUVEC. The data set is described as follows: Induction of HUVEC cell proliferation at 2.5 ug/ml after 6 days. The class given is functional, cell-based. The settings on record: Homo sapiens. In a few lines: as §1
For data set [26], the system named is HUVEC. Description: Effect on HUVEC cells proliferation assessed as viable cells at 1.9531 ug/ml after 90 hrs relative to negative control. The class given is functional. The settings on record: Homo sapiens, read-out: Activity. In a few lines: as §5
The test system of data set [27] is HUVEC. Description: Effect on HUVEC cells proliferation assessed as viable cells at 7.8125 ug/ml after 90 hrs relative to negative control. The class given is functional. The note with it: Homo sapiens, read-out: Activity. The method in brief:
as §5

Data set [28] concerns HUVEC. Description: Effect on HUVEC cells proliferation assessed as inhibition of [3H]thymidine incorporation at 125 ug/ml after 90 hrs by liquid scintillation counting. The class given is functional. The settings on record: Homo sapiens. The method in brief: as §4
Data set [29] has as its system HUVEC. The data set is described as follows: Effect on HUVEC cells proliferation assessed as inhibition of [3H]thymidine incorporation at 1.9531 ug/ml after 90 hrs by liquid scintillation counting. The class given is functional. The settings on record: Homo sapiens. The method in brief: as §4
Data set [30] relates to HUVEC. The data set is described as follows: Effect on HUVEC cells proliferation assessed as inhibition of [3H]thymidine incorporation at 31.25 ug/ml after 90 hrs by liquid scintillation counting. Format: functional. The note with it: Homo sapiens. In a few lines:
as §4

The subject of data set [31] is HUVEC. The data set is described as follows: Effect on HUVEC cells proliferation assessed as inhibition of [3H]thymidine incorporation at 7.8125 ug/ml after 90 hrs by liquid scintillation counting. Format: functional. The settings on record: Homo sapiens. In a few lines: as §4
The test system of data set [32] is HUVEC. Description: Effect on HUVEC cells proliferation assessed as inhibition of [3H]thymidine incorporation at 0.9766 ug/ml after 90 hrs by liquid scintillation counting. Format: functional. The settings on record: Homo sapiens. In a few lines: as §4
Data set [33] has as its system HUVEC. Description: Effect on HUVEC cells proliferation assessed as viable cells at 3.9062 ug/ml after 90 hrs relative to negative control. The settings on record: Homo sapiens, read-out: Activity. Format: functional. In a few lines: as §5
The test system of data set [34] is HUVEC. Description: Effect on HUVEC cells proliferation assessed as [3H]thymidine incorporation at 7.8125 ug/ml after 90 hrs by liquid scintillation counting relative to negative control. The class given is functional, Homo sapiens. In a few lines:
as §3

In data set [35] the test system is HUVEC. The data set is described as follows: Effect on HUVEC cells proliferation assessed as [3H]thymidine incorporation at 62.5 ug/ml after 90 hrs by liquid scintillation counting relative to negative control. The class given is functional, Homo sapiens. The method in brief: as §3

Activity calls are given as the source filed them. The rule behind the calls is not given here.

On to `COc1ccc([C@H]2Oc3c(O)cc(CCCO)cc3[C@@H]2CO)cc1OC`, for which the Activity entry with HUVEC [1] is recorded as “Toxic”. Besides, the result in the data set with HUVEC [2] was inactive.

Turning to `COc1ccc2c(=O)oc3c(OC)cc(CCN(C)C)c4c(=O)oc1c2c34` [TASPINE], the Activity result in the data set with HUVEC [3], in the data set with HUVEC [4] and in the data set with HUVEC [5] was “Toxic” throughout. The result in the data set on HUVEC [6] was inactive.

Take `COc1ccc([C@H]2Oc3c(OC)cc(CCCO)cc3[C@@H]2CO)cc1OC`: the Activity in the data set on HUVEC [7] was 101%; in the data set with HUVEC [1], “Toxic”; in the data set with HUVEC [8], 52%; in the data set on HUVEC [11], 3%; in the data set on HUVEC [12], 13%; in the data set on HUVEC [16], 68%. In addition, the Activity is 29% in the data set with HUVEC [20], 7% in the data set with HUVEC [22], 21% in the data set with HUVEC [34] and 2% in the data set on HUVEC [35]. For the same molecule, the inhibition at 0.4883 µg/mL in the data set on HUVEC [9] is -1%. The inhibition at 62.5 µg/mL in the data set on HUVEC [10] stood at 98%. The viability at 250 µg/mL in the data set with HUVEC [13] worked out at 0%. The inhibition at 3.9062 µg/mL in the data set with HUVEC [14] amounted to 71%. The viability at 0.9766 µg/mL with HUVEC [15] was determined as 108%. Moreover, in the data set with HUVEC [17], the viability at 62.5 µg/mL was 231%. Also, the viability at 0.4883 µg/mL in the data set with HUVEC [18] amounted to 108%. Further, in the data set on HUVEC [19], the viability at 31.25 µg/mL was determined as 185%. For the same molecule, the viability at 15.625 µg/mL in the data set on HUVEC [21] worked out at 169%. For the same molecule, the inhibition at 15.625 µg/mL with HUVEC [23] is 87%. For the same molecule, the viability at 125 µg/mL in the data set on HUVEC [24] turned out to be 46%. The outcome in the data set on HUVEC [25] was inactive. In addition, in the data set on HUVEC [26], the viability at 1.9531 µg/mL stood at 123%. The viability at 7.8125 µg/mL with HUVEC [27] came to 123%. In addition, the inhibition at 125 µg/mL in the data set on HUVEC [28] was determined as 97%. Further, the inhibition at 1.9531 µg/mL with HUVEC [29] was found to be 48%. Moreover, the inhibition at 31.25 µg/mL in the data set on HUVEC [30] was 93%. For the same molecule, the inhibition at 7.8125 µg/mL with HUVEC [31] stood at 79%. Also, the inhibition at 0.9766 µg/mL with HUVEC [32] came out at 32%. Also, the viability at 3.9062 µg/mL in the data set with HUVEC [33] is 123%.

The record behind these values is ChEMBL document CHEMBL1148167, “Isolation of a dihydrobenzofuran lignan from South American dragon's blood (Croton spp.) as an inhibitor of cell proliferation” (J Nat Prod, 1993).
